The test system of one experiment is Streptococcus pyogenes. As to the kind of experiment: Antibacterial activity against clinical isolate of Streptococcus pyogenes after 24 hrs at 30 ug by Halo zone test. The note with it: read-out: DIZ.
In experiment [1] the test system is Staphylococcus aureus. The experiment can be described thus: Antibacterial activity against methicillin-resistant Staphylococcus aureus at 30 ug after 24 hrs by Halo zone test. As to conditions: read-out: DIZ.
Another experiment deals with Klebsiella pneumoniae. The experiment can be described thus: Antibacterial activity against clinical isolate of Klebsiella pneumoniae at 30 ug after 24 hrs by Halo zone test. As to conditions: read-out: DIZ.
In experiment [2] the test system is Staphylococcus aureus. As to the kind of experiment: Bactericidal activity against methicillin-resistant Staphylococcus aureus after 18 to 24 hrs by colony counting method. The class given is functional. In a few lines:
(§1)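 Colonies were counted after 18–24 h at 35 °C. MBC is the lowest concentration that kills 99.9% of the inoculum.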

The test system of experiment [3] is Pseudomonas aeruginosa. As to the kind of experiment: Bactericidal activity against Pseudomonas aeruginosa ATCC 27853 after 18 to 24 hrs by colony counting method. The class given is functional. In a few lines: as §1
The next experiment has as its system Escherichia coli. The experiment can be described thus: Bactericidal activity against Escherichia coli ATCC 25922 after 18 to 24 hrs by colony counting method. The class given is functional. In a few lines:
as §1

The test system of experiment [4] is Pseudomonas aeruginosa. As to the kind of experiment: microbe, parasite or virus in culture. As to conditions: ATCC 27853, 24 h, read-out: DIZ.
Experiment [5] has as its system Candida albicans. The experiment can be described thus: Antifungal activity against Candida albicans after 48 hrs by Halo zone test. The class given is functional.
Experiment [6] deals with Aspergillus fumigatus. As to the kind of experiment: Antifungal activity against Aspergillus fumigatus after 48 hrs by Halo zone test. The class given is functional.
The test system of experiment [7] is Trichophyton mentagrophytes. The experiment can be described thus: Antifungal activity against Trichophyton mentagrophytes after 48 hrs by Halo zone test. The class given is functional.
The test system of experiment [8] is Talaromyces marneffei. The experiment can be described thus: Antifungal activity against Penicillium marneffei after 48 hrs by Halo zone test. The class given is functional.
Experiment [9] deals with Candida albicans. As to the kind of experiment: Antifungal activity against Candida albicans after 48 hrs. The class given is functional. The method, boiled down:
(§2)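 Broth with two-fold serial dilutions of compound was inoculated with 1.6 × 10⁴–6 × 10⁴ c.f.u/ml and incubated at 35 °C. MIC is the lowest concentration that arrests growth. For MFC, 0.1 ml was spread on agar, colonies were counted after 48 h at 35 °C, and the endpoint was the lowest concentration killing 99.9%.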

The test system of experiment [10] is Aspergillus fumigatus. As to the kind of experiment: Antifungal activity against Aspergillus fumigatus after 48 hrs. The class given is functional. In a few lines: as §2
For experiment [11], the system named is Trichophyton mentagrophytes. As to the kind of experiment: Antifungal activity against Trichophyton mentagrophytes after 48 hrs. The class given is functional. The method, boiled down: as §2
Experiment [12] has as its system Talaromyces marneffei. The experiment can be described thus: Antifungal activity against Penicillium marneffei after 48 hrs. The class given is functional. The method, boiled down: as §2

Converted amounts (≈) assume the structure as drawn.

`O=C(O)c1cn(C2CC2)c2cc(N3CCNCC3)c(F)cc2c1=O` [CIPROFLOXACIN]: the zone of inhibition at 30 µg/disc in the experiment on Streptococcus pyogenes stood at 24 mm; in the experiment on Staphylococcus aureus [1], 25 mm; with Klebsiella pneumoniae, 18 mm; with Pseudomonas aeruginosa [4], 32 mm. The MBC – broadly, the lowest tested concentration that kills the bacteria rather than only halting them – against Staphylococcus aureus [2] was 50 µg/mL (≈ 151 µM); in the experiment on Pseudomonas aeruginosa [3] it was 25 µg/mL (≈ 75.4 µM); against Escherichia coli, 50 µg/mL (≈ 151 µM).
`COC1=CC(=O)C[C@@H](C)[C@]12Oc1c(Cl)c(OC)cc(OC)c1C2=O` [GRISEOFULVIN]: the “diameter of the inhibition zone (DIZ)” value in the experiment on Candida albicans [5] worked out at 30 mm; in the experiment on Aspergillus fumigatus [6] it was 27 mm; in experiment [7] it was 24 mm; in the experiment on Talaromyces marneffei [8] it was 20 mm. Further, the MFC (commonly the smallest concentration meeting the test's criterion for killing the fungus) in the experiment on Candida albicans [9] came out at 12.5 µg/mL (≈ 35.4 µM); with Aspergillus fumigatus [10], 25 µg/mL (≈ 70.9 µM); in [11], 25 µg/mL (≈ 70.9 µM); with Talaromyces marneffei [12], 25 µg/mL (≈ 70.9 µM). The MIC (as a rule, the smallest concentration in the dilution series that meets the test's criterion for growth inhibition) with Candida albicans [9] is 6.25 µg/mL (≈ 17.7 µM); in the experiment on Aspergillus fumigatus [10], 12.5 µg/mL (≈ 35.4 µM); in experiment [11], 6.25 µg/mL (≈ 17.7 µM); in the experiment on Talaromyces marneffei [12], 12.5 µg/mL (≈ 35.4 µM).
